The list is not random: actives were taken first. Their share in the collection is about 1.7%.
JMJD2C inh = inhibitors of human GASC-1 (JMJD2C) demethylase; AID 2099; Q9H3R0; inhibition, % at 2.35 µM; 0.069% of 330,000 active; GST-JMJD2C(1-420) H3K9me3 demethylation, DELFIA europium;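 active = more than half of a compound's replicate wells show inhibition beyond 50%, single wells judged on their own value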;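 note: signal counts dimethyl H3K9 product captured on neutravidin plate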
PP1 counter = PP1-alpha (human) inhibition in PP5 counter-screen. P62136. purified PP1alpha, OMFP fluorescence. 0.9% of 320,000 active. inhibition, % at 6.7 µM;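 active = inhibition above the mean inhibition of all tested compounds plus 3 SD, computed separately for each screening campaign, cut at about 15% in these data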
T cell HTS = T cell immune modulation candidate | AID 2052 | 0.068% of 330,000 active | response (vesicle binding), % at 7 µM | 2C CD8+ T cell-vesicle binding, flow cytometry; stronger effect = lower value;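 active = response, share of CD8 T cells binding vesicles, and their 90th percentile fluorescence all below set limits, cut at about 80% in these data, passing the limit was not always enough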;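 note: values below 100% mean blocked vesicle binding to the CD8+ T cells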
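Read-out – percent CD8+ FL2 mean versus row control · System – murine 2C transgenic CD8+ T lymphocytes · Times – 1.5 h cell–vesicle binding at 37 °C, then 20 min icy labelling · Control set – naked vesicles low, QL9 vesicles with vehicle high · Detection – cytometric PE anti-B7-1 and Alexa647 anti-CD8 signals after 1% paraformaldehyde fixation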
PP5 primary = PP5 (human) phosphatase inhibition | P53041 | purified PP5c, OMFP substrate fluorescence | inhibition, % at 6.7 µM | 0.18% of 320,000 active | AID 1987;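 active = inhibition above the campaign's mean inhibition across all tested compounds plus 3 SD, cut at about 9.5% in these data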
HTR2A ag = mouse HTR2A agonism via beta-arrestin recruitment. P35363. CHO-K1 mHTR2A beta-arrestin complementation, luminescence; percent of 30 µM serotonin response. activation, % at 7.6 µM. 0.66% of 360,000 active. AID 624169;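 active = activation above a run cutoff, the mean activation of all tested compounds plus 3 SD, cut at about 14% in these data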
Target sequence (P35363 whole entry, looked up): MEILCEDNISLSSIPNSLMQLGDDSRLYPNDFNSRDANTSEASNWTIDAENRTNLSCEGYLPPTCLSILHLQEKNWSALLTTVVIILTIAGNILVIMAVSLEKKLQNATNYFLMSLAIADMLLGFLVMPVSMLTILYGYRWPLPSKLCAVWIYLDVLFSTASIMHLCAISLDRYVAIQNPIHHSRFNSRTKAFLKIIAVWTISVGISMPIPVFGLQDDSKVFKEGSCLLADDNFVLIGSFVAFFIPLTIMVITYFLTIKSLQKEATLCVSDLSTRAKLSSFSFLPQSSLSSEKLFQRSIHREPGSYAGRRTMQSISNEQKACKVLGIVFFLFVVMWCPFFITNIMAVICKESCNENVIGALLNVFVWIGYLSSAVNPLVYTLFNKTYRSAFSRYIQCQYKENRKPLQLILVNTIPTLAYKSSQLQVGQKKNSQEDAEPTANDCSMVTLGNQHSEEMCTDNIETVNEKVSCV
OPRM1 ag = activates human mu opioid receptor in HTR2A counterscreen | shares compounds with HTR2A ag | U2OS OPRM1 beta-arrestin PathHunter, luminescence; DMSO 0%, DAMGO 9.3 µM 100% | activation, % at 9.3 µM | 5.3% of 2,300 active | AID 624380;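 active = mean activation above the mean of DMSO-only wells plus 3 SD, cut at about 0.5% in these data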
HTR2A ag conf = confirmation of mouse HTR2A serotonin receptor agonists; shares compounds with HTR2A ag; CHO-K1 PathHunter beta-arrestin recruitment, luminescence; DMSO 0%, 30 µM serotonin 100%; activation, % at 7.6 µM; 19% of 2,300 active; AID 624381;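 active = mean activation across triplicates above the hit threshold derived in the original primary screen, cut at about 15% in these data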
Each line names hits and unclear results; the compound was inactive in the other large screens (follow-up assays come after a bar, where shown).

COc1ccc(-c2cc(C(=O)Nc3ccc(NC(C)=O)cc3)[nH]n2)c(C)c1	HTR2A ag 21 (no result: JMJD2C inh, PP1 counter, T cell HTS, PP5 primary) | OPRM1 ag inactive | HTR2A ag conf inactive
Brc1ccccc1-c1nnc(SCc2nc3ccccc3s2)o1	HTR2A ag 16 | OPRM1 ag inactive | HTR2A ag conf inactive
CCOc1ccc(-c2cc(C(=O)N3CCCC3)c3ccccc3n2)cc1	HTR2A ag 14.8 | OPRM1 ag inactive | HTR2A ag conf inactive
CCOc1ccc(/C=N/N2C(C)CCCC2C)cc1 (configuration not stated)	HTR2A ag 17 | OPRM1 ag inactive | HTR2A ag conf inactive
N#Cc1c(SCC(=O)Nc2ccc(Cl)cc2Cl)sc2c(O)cc(=O)[nH]c12	none
Cc1ccc(NC(=O)c2nnn(CC(=O)Nc3ccc4c(c3)OCO4)c2N)cc1C	none
Cn1cc([N+](=O)[O-])c(C(=O)N/N=C/c2ccc([N+](=O)[O-])cc2)n1	HTR2A ag 19.8 | OPRM1 ag inactive | HTR2A ag conf 36.9
Cc1ccc(F)cc1-c1nc(NCC2CC2)nc2ccsc12	HTR2A ag 16 (no result: JMJD2C inh, PP1 counter, T cell HTS, PP5 primary) | OPRM1 ag inactive | HTR2A ag conf inactive
O=C(NC1CCCCC1)C(c1ccnc2ccccc12)N1CCc2ccccc2C1 (configuration not stated)	none (no result: JMJD2C inh, PP1 counter, T cell HTS, PP5 primary)
Cc1ccc2c(CN3CCN(c4ccc(Cl)c(Cl)c4)CC3)cc(=O)oc2c1	HTR2A ag 17.8 (no result: JMJD2C inh, PP1 counter, T cell HTS, PP5 primary) | OPRM1 ag inactive | HTR2A ag conf inactive
Cc1ccc(-c2csc(/C(C#N)=C/Nc3ccc4c(c3)OCCO4)n2)cc1	none
CN(CCOc1cccc2ccccc12)Cc1ccccc1	HTR2A ag 15 | OPRM1 ag inactive | HTR2A ag conf 19
O=C(NCC1CCCCC1)c1cc(S(=O)(=O)N2CCOCC2)ccc1F	HTR2A ag 15.2 | OPRM1 ag inactive | HTR2A ag conf inactive
O=C1CC(N2CCN(c3ccc(Cl)c(Cl)c3)CC2)C(=O)N1 (configuration not stated)	HTR2A ag 19 | OPRM1 ag 1.6 | HTR2A ag conf 18
O=C(Cn1ncc2c3ccccc3n(Cc3ccccc3F)c2c1=O)NCC1CCCO1 (configuration not stated)	none
COCC(=O)Nc1c(C(=O)Nc2ccccc2OC)oc2ccccc12	HTR2A ag 14.6 | OPRM1 ag inactive | HTR2A ag conf inactive
C#CCOCCOCCOCCNc1nc(N2CCN(C(=O)CCCCCCCCCCNC(=O)[C@H](CCCCN)n3cc(C)nn3)CC2)nc(N2CCN(C(=O)CCCCCCCCCCNC(=O)[C@@H]([C@H](C)O)n3cc(C)nn3)CC2)n1	none (no result: JMJD2C inh)
S=c1[nH]nc(-c2ccccn2)n1/N=C/c1ccc(Cl)c(Cl)c1	none
COc1ccc(S(=O)(=O)N(CC(C)C)C2CCS(=O)(=O)C2)cc1OC (configuration not stated)	none
CC(C)(C)S(=O)(=O)N1Cc2ccc(CO)cc2[C@@H]1CCO	none (no result: JMJD2C inh, PP1 counter, T cell HTS, PP5 primary)
COc1cc2c(cc1OC)CN(C(=O)C(C)(C)C)CC2	JMJD2C inh inconclusive, HTR2A ag 17 | OPRM1 ag inactive | HTR2A ag conf inactive
COCCCN(Cc1ccco1)C(=O)Cn1ncc2c(=O)oc3ccc(C)cc3c21	none
Cc1ccc(C(=O)NCC(C)(C)N2CCOCC2)s1	none
Cc1ccc2c(CN3CCCCC3)cc(=O)oc2c1	none
COc1ccc(NS(=O)(=O)c2cn(C)cn2)cc1	none
CC(OC(=O)[C@@H](NS(=O)(=O)c1ccccc1)C(C)C)C(=O)c1c(N)n(C)c(=O)n(C)c1=O (some centres not stated)	none (no result: JMJD2C inh, PP1 counter, T cell HTS, PP5 primary)
CCNc1nc(OC)nc(Oc2ccc(=O)n(-c3ccccc3)n2)n1	HTR2A ag 18 | OPRM1 ag inactive | HTR2A ag conf inactive
Cc1ccc2nc(N3C(=O)C(O)=C(C(=O)c4cc5ccccc5o4)C3c3cccs3)sc2c1 (configuration not stated)	none
CCCc1cc(CCC)n2nc(N)nc2n1	HTR2A ag 15 (no result: JMJD2C inh, PP1 counter, T cell HTS, PP5 primary) | OPRM1 ag inactive | HTR2A ag conf inactive
Cc1csc2nc(COC(=O)c3ccc(Cl)c([N+](=O)[O-])c3)cc(=O)n12	none
Cc1no[n+]([O-])c1COc1ccc(/C=N/n2nnnc2N)cc1	none
O=C(c1cnc2n(c1=O)CCS2)N1CCN(c2ccc(Cl)c(Cl)c2)CC1	HTR2A ag 20 | OPRM1 ag inactive | HTR2A ag conf inactive
CC(=O)Nc1ccc(S(=O)(=O)NCCc2c[nH]c3ccc(C)cc23)cc1	none (no result: PP1 counter, PP5 primary)
Cc1nn(-c2cccc(Cl)c2)c2nc(C(F)(F)F)[nH]c(=O)c12	none
COc1ccc2[nH]cc(CCNS(=O)(=O)c3ccc(NC(C)=O)cc3)c2c1	HTR2A ag 30.7 | OPRM1 ag inactive | HTR2A ag conf 15.0
O=C(NCc1ccccc1)c1ccc2ccccc2n1	none
COC(=O)Cc1ccc(NC(=S)N2CCN(c3cccc(O)c3)CC2)cc1	HTR2A ag 24.5 | OPRM1 ag inactive | HTR2A ag conf inactive
Cc1coc2cc3oc(=O)c(CCC(=O)NCC(=O)O)c(C)c3cc12	none (no result: PP1 counter, PP5 primary)
C[C@@H]1CN[C@H](CCO)/C1=C\c1ccccc1	HTR2A ag 16 (no result: JMJD2C inh, PP1 counter, T cell HTS, PP5 primary) | OPRM1 ag inactive | HTR2A ag conf inactive
NS(=O)(=O)c1cccc(NC(=O)COC(=O)COc2ccc3ccccc3c2)c1	none
CCCCCc1cc(=O)oc2c(C(CCN3CCN(c4ccccc4)CC3)c3ccc4c(c3)OCO4)c(OC)cc(OC)c12 (configuration not stated)	HTR2A ag 21.8 | OPRM1 ag inactive | HTR2A ag conf 49.1
CCn1c(SCC(=O)c2cccs2)nnc1-c1ccco1	HTR2A ag 16 | OPRM1 ag inactive | HTR2A ag conf inactive
Cc1ccc(NC(=O)COC(=O)CN2C(=O)NC(C)(C)C2=O)cc1S(=O)(=O)N1CCOCC1	HTR2A ag 24 | OPRM1 ag inactive | HTR2A ag conf inactive
O=C(C[C@H]1C/C=C\CCC(=O)OC[C@H]2CCCN2C1=O)NCCO	HTR2A ag 19.5 (no result: PP1 counter, PP5 primary) | OPRM1 ag inactive | HTR2A ag conf inactive
COc1cc(OC)cc(-c2c(-c3ccsc3)c3cc(Br)ccc3n2C)c1	HTR2A ag 15 | OPRM1 ag inactive | HTR2A ag conf inactive
O=C(CNS(=O)(=O)c1ccccc1)N1CCN(Cc2ccccc2)CC1	none
COCCCNC(=O)C(=O)NCCCOC(C)C	none
CC(C)NC(=O)C1(C)CN(S(C)(=O)=O)CC(=O)N1C1CCN(Cc2ccccc2)CC1 (configuration not stated)	HTR2A ag 27.1 (no result: JMJD2C inh, PP1 counter, T cell HTS, PP5 primary) | OPRM1 ag inactive | HTR2A ag conf inactive
OCC[C@@H]1C[C@H](O)[C@@H](O)[C@@]2(OCCCc3cc(Cl)ccc32)O1	none (no result: JMJD2C inh, PP1 counter, T cell HTS, PP5 primary)
COc1cc(NC(=O)C2CCCO2)c(OC)cc1Cl (configuration not stated)	none
NC(=NCc1ccco1)NC(=O)c1ccc(Cl)cc1	none
Cc1ccc(N(CC(O)CN2C(=O)NC(C)(C)C2=O)S(=O)(=O)c2ccc(C)cc2)cc1 (configuration not stated)	none
CSc1cccc(NS(=O)(=O)c2cn(C)cn2)c1	HTR2A ag 17 | OPRM1 ag inactive | HTR2A ag conf inactive
CCN(CC(=O)Nc1ccc(OC)cc1)C(=O)C1CC(=O)N(Cc2ccccc2)C1 (configuration not stated)	HTR2A ag 16.2 (no result: JMJD2C inh, PP1 counter, T cell HTS, PP5 primary) | OPRM1 ag inactive | HTR2A ag conf inactive

Screening results as filed in PubChem BioAssay.
